What all share (assay type): functional
Experiment [1] deals with Aspergillus flavus. As to the kind of experiment: Antifungal activity against Aspergillus flavus at 100 ppm. An outline of the steps: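 Clinical isolate of A. flavus (mold) tested by agar diffusion, well technique, using a standardized spore suspension of 10⁴ CFU/mL. Compounds were dissolved in dimethylsulphoxide and diluted from a parent stock.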
The test system of experiment [2] is Aspergillus flavus. As to the kind of experiment: Antifungal activity against Aspergillus flavus at 500 ppm. The settings on record: for zone of inhibition at 500 ppm: read-out: DIZ. The method, boiled down: (§1)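 Agar well diffusion against clinical isolates (A. flavus mold; C. albicans yeast); standardized spore suspension 10⁴ CFU/mL. Compounds dissolved in DMSO as a parent stock, diluted to test levels (100, 300, 500, 1000 ppm).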

The subject of experiment [3] is Aspergillus flavus. Nature of the experiment: Antifungal activity against Aspergillus flavus at 300 ppm. The settings on record: for zone of inhibition at 300 ppm: read-out: DIZ. The method, boiled down: as §1
The subject of experiment [4] is Candida albicans. Nature of the experiment: Antifungal activity against Candida albicans at 500 ppm. The settings on record: read-out: DIZ. An outline of the steps: as §1
The subject of experiment [5] is Aspergillus flavus. Nature of the experiment: Antifungal activity against Aspergillus flavus at 1000 ppm. The settings on record: for zone of inhibition at 1000 ppm: read-out: DIZ. The method, boiled down:
as §1

The test system of experiment [6] is Candida albicans. As to the kind of experiment: Antifungal activity against Candida albicans by agar diffusion technique. The method, boiled down: (§2)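 Clinical isolates (A. flavus mold; C. albicans yeast), spore suspension standardized at 10⁴ CFU/mL. DMSO stocks diluted to a concentration series. Approximate MIC by agar diffusion (well technique), taken as the concentration giving minimal inhibition around the well.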

Experiment [7] relates to Aspergillus flavus. As to the kind of experiment: Antifungal activity against Aspergillus flavus up to 24 hrs. An outline of the steps: (§3)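 MFC in tubes of standardized spore suspension (10⁴ CFU/mL) of clinical isolates, each dosed with compound at increasing concentrations starting from the MIC. Controls: solvent at its highest level, and fluconazole. CFU counted and viability checked at intervals over 0–24 h. MFC is the lowest concentration killing about 99% of viable CFU.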

The subject of experiment [8] is Candida albicans. Nature of the experiment: Antifungal activity against Candida albicans at 1000 ppm. The settings on record: read-out: DIZ. The method, boiled down: as §1
The test system of experiment [9] is Aspergillus flavus. Nature of the experiment: Antifungal activity against Aspergillus flavus by agar diffusion technique. The method, boiled down: as §2
For experiment [10], the system named is Candida albicans. Nature of the experiment: Antifungal activity against Candida albicans up to 24 hrs. The method, boiled down: as §3
For experiment [11], the system named is Candida albicans. As to the kind of experiment: Antifungal activity against Candida albicans at 100 ppm. The settings on record: for zone of inhibition at 100 ppm: read-out: DIZ. The method, boiled down: as §1
The subject of experiment [12] is Candida albicans. As to the kind of experiment: Antifungal activity against Candida albicans at 300 ppm. The settings on record: for zone of inhibition at 300 ppm: read-out: DIZ. The method, boiled down:
as §1

Converted amounts (≈) assume the structure as drawn. The source made the active and inactive calls.

One may read the MIC as the least concentration at which growth counts as inhibited. The term MFC denotes the smallest concentration meeting the test's criterion for killing the fungus. Take `O=C(O)CCn1nc2sc3ccccc3n2c1=S`: the “diameter of the inhibition zone (DIZ)” value in the experiment with Aspergillus flavus [1], in the experiment with Aspergillus flavus [3] and in the experiment on Candida albicans [11] was “inactive” throughout. Further, the zone of inhibition at 500 ppm in the experiment on Aspergillus flavus [2] is under 10 mm; with Candida albicans [4], 10 mm. The figures for the zone of inhibition at 1000 ppm in the experiment with Aspergillus flavus [5] and in the experiment on Candida albicans [8] were 10 mm and over 16 mm, respectively. The MIC was 300 µg/mL (≈ 1070 µM) in the experiment with Candida albicans [6] and 500 µg/mL (≈ 1790 µM) in the experiment with Aspergillus flavus [9]. For the same compound, the MFC result in the experiment with Aspergillus flavus [7] and in the experiment with Candida albicans [10] was “inactive” throughout. Also, the zone of inhibition at 300 ppm in the experiment on Candida albicans [12] was under 10 mm.

Consider `COC(=O)C(NC(=O)CSc1nnc2sc3ccccc3n12)C(C)O` (racemic), for which the “diameter of the inhibition zone (DIZ)” value in the experiment on Aspergillus flavus [1], in the experiment on Aspergillus flavus [2], with Aspergillus flavus [3], in the experiment on Candida albicans [11] and in the experiment with Candida albicans [12] was “inactive” each time. Also, the zone of inhibition at 500 ppm in the experiment with Candida albicans [4] is under 10 mm. The zone of inhibition at 1000 ppm in the experiment with Aspergillus flavus [5] and with Candida albicans [8] was 10 mm in each case. In addition, the minimum inhibitory concentration (MIC) with Candida albicans [6] was found to be 500 µg/mL (≈ 1310 µM); with Aspergillus flavus [9], 1000 µg/mL (≈ 2630 µM). Also, the MFC entry in the experiment on Aspergillus flavus [7] and in the experiment on Candida albicans [10] was “inactive” each time.

In the case of `O=C(CSc1nnc2sc3ccccc3n12)N(C(=O)NC1CCCCC1)C1CCCCC1`, in the experiment with Aspergillus flavus [1], the “diameter of the inhibition zone (DIZ)” value was “inactive”. Further, the zone of inhibition at 500 ppm in the experiment with Aspergillus flavus [2] and in the experiment with Candida albicans [4] was 10 mm throughout. Also, the zone of inhibition at 300 ppm with Aspergillus flavus [3] and in the experiment with Candida albicans [12] was under 10 mm each time. Further, the zone of inhibition at 1000 ppm with Aspergillus flavus [5] and in the experiment on Candida albicans [8] was over 16 mm throughout. In addition, the minimal inhibitory concentration (MIC) in the experiment with Candida albicans [6] was found to be 100 µg/mL (≈ 212 µM); in the experiment on Aspergillus flavus [9], 300 µg/mL (≈ 636 µM). Besides, in the experiment on Aspergillus flavus [7], the MFC turned out to be 500 µg/mL (≈ 1060 µM). Besides, the MFC entry with Candida albicans [10] was “inactive”. Besides, in the experiment with Candida albicans [11], the zone of inhibition at 100 ppm is under 10 mm.

For `NNC(=O)CSc1nnc2sc3ccccc3n12`, the “diameter of the inhibition zone (DIZ)” value with Aspergillus flavus [1], with Aspergillus flavus [2], with Aspergillus flavus [3] and in the experiment on Aspergillus flavus [5] was “inactive” each time. Further, in the experiment with Candida albicans [4], the zone of inhibition at 500 ppm was determined as 10 mm. In the experiment with Candida albicans [6], this compound gave an MIC of 100 µg/mL (≈ 358 µM). For the same compound, in the experiment with Aspergillus flavus [7], the MFC entry was “inactive”. Moreover, in the experiment on Candida albicans [8], the zone of inhibition at 1000 ppm is over 16 mm. The MIC result with Aspergillus flavus [9] was “inactive”. The compound further yielded a minimum fungicidal concentration (MFC) against Candida albicans [10] of 500 µg/mL (≈ 1790 µM). Besides, the zone of inhibition at 100 ppm in the experiment with Candida albicans [11] is under 10 mm. Also, the zone of inhibition at 300 ppm with Candida albicans [12] is under 10 mm.

For `O=C(O)CSc1nnc2sc3ccccc3n12`, the “diameter of the inhibition zone (DIZ)” value with Aspergillus flavus [1], in the experiment with Aspergillus flavus [2], with Aspergillus flavus [3] and with Candida albicans [11] was “inactive” in each case. Moreover, in the experiment on Candida albicans [4], the zone of inhibition at 500 ppm is under 10 mm. In addition, the values for the zone of inhibition at 1000 ppm in the experiment with Aspergillus flavus [5] and with Candida albicans [8] were under 10 mm and 10 mm, respectively. Further, the MIC against Candida albicans [6] was 300 µg/mL (≈ 1130 µM); against Aspergillus flavus [9], 1000 µg/mL (≈ 3770 µM). Also, the MFC with Aspergillus flavus [7] worked out at 500 µg/mL (≈ 1880 µM). In the experiment on Candida albicans [10], the MFC entry is “inactive”. The zone of inhibition at 300 ppm in the experiment with Candida albicans [12] is under 10 mm.

Take `O=C(CCn1nc2sc3ccccc3n2c1=S)N(C(=O)NC1CCCCC1)C1CCCCC1`: the “diameter of the inhibition zone (DIZ)” value in the experiment with Aspergillus flavus [1] is “inactive”. Further, the results for the zone of inhibition at 500 ppm with Aspergillus flavus [2] and in the experiment with Candida albicans [4] were 10 mm and over 16 mm, respectively. Besides, the zone of inhibition at 300 ppm was under 10 mm in the experiment with Aspergillus flavus [3] and 10 mm in the experiment with Candida albicans [12]. For the same compound, the zone of inhibition at 1000 ppm with Aspergillus flavus [5] and with Candida albicans [8] was over 16 mm in each case. In addition, the minimal inhibitory concentration (MIC) against Candida albicans [6] is 100 µg/mL (≈ 206 µM); in the experiment on Aspergillus flavus [9], 300 µg/mL (≈ 618 µM). For the same compound, the MFC result in the experiment with Aspergillus flavus [7] was “inactive”. In the experiment on Candida albicans [10], this compound displayed an MFC of 500 µg/mL (≈ 1030 µM). Besides, in the experiment on Candida albicans [11], the zone of inhibition at 100 ppm is under 10 mm.

As to `Sc1nc2ccccc2s1` [2-MERCAPTOBENZOTHIAZOLE], the “diameter of the inhibition zone (DIZ)” value in the experiment with Aspergillus flavus [1] and in the experiment with Aspergillus flavus [3] was “inactive” each time. Further, the zone of inhibition at 500 ppm with Aspergillus flavus [2] is under 10 mm; in the experiment on Candida albicans [4], 10 mm. The values for the zone of inhibition at 1000 ppm in the experiment with Aspergillus flavus [5] and in the experiment with Candida albicans [8] were 10 mm and over 16 mm, respectively. In addition, the minimal inhibitory concentration (MIC) in the experiment with Candida albicans [6] is 100 µg/mL (≈ 598 µM); against Aspergillus flavus [9], 500 µg/mL (≈ 2990 µM). In addition, the MFC result in the experiment with Aspergillus flavus [7] is “inactive”. Also, the MFC in the experiment with Candida albicans [10] was found to be 500 µg/mL (≈ 2990 µM). In addition, the zone of inhibition at 100 ppm in the experiment on Candida albicans [11] is under 10 mm. Besides, the zone of inhibition at 300 ppm with Candida albicans [12] was under 10 mm.

(Values after ChEMBL document CHEMBL2390931, “Synthesis and antifungal activity of some s-mercaptotriazolobenzothiazolyl amino acid derivatives” (2013).)
